# This is a sample that favours compounds with a hit; in the whole collection about 2.8% have one here.
# SIRT5 block = inhibitors of human sirtuin-5 desuccinylase | Purified SirT5, succinyl-peptide AMC, trypsin-coupled fluorescence | inhibition, % at 15 µM | Q9NXA8 | hit rate 1.1% among 330,000; in the data active means inhibition above about 15%; inconclusive means no clear call, values can overlap the other calls
# E-sel inducer = E-selectin induction on HUVECs. P16581. HUVEC E-selectin immunofluorescence imaging; normalized: neutral wells 0, TNF-alpha wells 100. activation, % at 7.58 µM. hit rate 0.37% among 260,000;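 active means mean E-selectin-positive cell signal at least 10% of the positive control, reached in at least 60% of replicates, without over 20% cell loss; inconclusive means no rule given, readout overlaps actives, possibly toxicity-flagged; inactive means the rest, including those meeting only one limit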
# Target sequence (P16581 whole entry, looked up): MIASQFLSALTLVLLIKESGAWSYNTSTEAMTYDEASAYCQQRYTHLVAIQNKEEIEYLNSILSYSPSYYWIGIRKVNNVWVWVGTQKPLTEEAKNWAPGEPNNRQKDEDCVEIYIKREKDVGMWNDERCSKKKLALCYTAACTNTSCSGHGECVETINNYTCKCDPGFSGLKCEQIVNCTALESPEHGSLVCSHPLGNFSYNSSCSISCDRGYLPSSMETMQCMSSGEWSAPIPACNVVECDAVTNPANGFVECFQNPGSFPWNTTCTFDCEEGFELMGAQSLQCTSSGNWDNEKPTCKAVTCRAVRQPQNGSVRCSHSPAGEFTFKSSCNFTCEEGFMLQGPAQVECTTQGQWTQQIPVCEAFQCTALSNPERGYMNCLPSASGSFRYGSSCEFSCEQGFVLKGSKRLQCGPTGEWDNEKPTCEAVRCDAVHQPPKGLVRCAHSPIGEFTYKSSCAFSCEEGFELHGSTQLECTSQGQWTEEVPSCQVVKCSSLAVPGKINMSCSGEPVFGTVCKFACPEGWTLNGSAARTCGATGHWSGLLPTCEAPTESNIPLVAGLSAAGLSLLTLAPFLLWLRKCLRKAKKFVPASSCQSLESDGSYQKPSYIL
#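 Assay system: HUVEC, human umbilical vein endothelial cells / Amount: 3,000 HUVEC/well / Controls: TNF-alpha positive control, DMSO neutral control / Compound dosing: single concentration / Medium: EGM-2 over gelatin coat / Evaluation: percent E-selectin-positive cells / Signal: immunofluorescence imaging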
# DENV2 CPE rescue = protects cells from dengue virus 2 cytopathic effect; hit rate 1.7% among 350,000; DENV2-infected cells, cytopathic effect rescue, plate reader; CPE inhibition, % at 9.99 µM; AID 651640; in the data active means CPE inhibition above about 20%, passing the limit was not always enough; inconclusive means no clear call, values can overlap the other calls; tested in BHK-21 cells;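 further: 0% = median of neutral control wells and 100% = median of positive control wells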
# * = called active by the depositor; ? = inconclusive; . = not tested or not shown; ! = a repeat was not active.
SMILES,SIRT5 block,E-sel inducer,DENV2 CPE rescue
Nc1c(O)cccc1C(=O)O,-5,0,-6
CC(C)NC(=O)CC(=O)N/N=C\c1ccccc1C(=O)O,-3,.,2
COc1ccccc1Cc1c(-c2cccc(Br)c2)nc2c(C)cc(Br)cn12,19*,4,5
C[C@@H]1CN([C@H](C)CO)C(=O)c2cc(NC(=O)NC3CCCCC3)ccc2O[C@@H](C)CCCCO[C@@H]1CN(C)C(=O)CCC(F)(F)F,-1,0,-3
COC(=O)C[C@@H]1CC[C@@H]2[C@H](COC[C@H](O)CN2CCC(F)(F)F)O1,-1,0,1
COc1ccc2c3c([nH]c2c1)[C@H](CO)N(Cc1ccccc1)CC31CN(C(=O)Nc2cccc(F)c2)C1,2,0,7
C[C@H]1CCCCO[C@H](CN(C)C(=O)Nc2ccc(C(F)(F)F)cc2)[C@@H](C)CN([C@@H](C)CO)C(=O)c2cc(NC(=O)Nc3ccc(C(F)(F)F)cc3)ccc2O1,.,0,-6
COc1cc(OC)cc(C(=O)Nc2ccc3nc4n(c(=O)c3c2)CCCC4)c1,0,.,119*
C=CC[C@@H](CC(=O)N[C@H](CO)Cc1ccccc1)C(=O)N[C@H](COC(=O)[C@@H](CC=C)Cc1ccc(F)cc1)Cc1c[nH]c2ccccc12,.,0,9
C[C@@H](O)CNC(=O)c1[nH]cnc1C(=O)Nc1cccc(Cl)c1,-4,0,-2
C[C@@H]1CCCCO[C@H](CN(C)C(=O)NC2CCCCC2)[C@H](C)CN([C@@H](C)CO)C(=O)c2cc(NC(=O)Nc3ccc4c(c3)OCO4)ccc2O1,2,.,0
Cc1ccc(S(=O)(=O)N(C)C[C@@H]2OCCCC[C@@H](C)Oc3ccc(NS(=O)(=O)c4ccc(Cl)cc4)cc3C(=O)N([C@@H](C)CO)C[C@H]2C)cc1,25*,0,-1
COc1cccc(NC(=O)N[C@H]2C=C[C@@H](CC(=O)Nc3ccccc3)O[C@H]2CO)c1,5,0,.
CC1(C(=O)Nc2cccc(C(F)(F)F)c2)Cc2c(-c3cccc(C(N)=O)c3)ccnc2O1 (stereo not drawn),-4,0,-2
C[C@H]1CN([C@@H](C)CO)S(=O)(=O)c2ccc(C#Cc3ccncc3)cc2O[C@H]1CN(C)S(=O)(=O)c1ccc(F)cc1,7,.,-3
O=C(NN1C(=O)CSC1=S)C(=O)NN1C(=O)CSC1=S,50*,2,5
COc1cc(CCC(=O)Nc2cc(S(=O)(=O)N3CCOCC3)ccc2OC(C)C)cc(OC)c1OC,-1,0,-2
COCC(=O)Nc1ccc2c(c1)OC[C@@H](C)N(C(=O)C1CCCC1)C[C@H](C)[C@H](OC)CN(C)C2=O,.,0,.
O=C(NC1CCCCC1)[C@H]1[C@H](CO)[C@H]2Cn3c(cccc3=O)[C@@H]1N2CC1CCCCC1,2,0,-8
Cc1cccc(S(=O)(=O)N2CCCCN3[C@H](CO)[C@H](c4ccc(C#CC5CC5)cc4)[C@H]3C2)c1,8,-1,-7
COc1ccc(S(=O)(=O)Nc2ccc3c(c2)C(=O)N([C@@H](C)CO)C[C@@H](C)[C@@H](CN(C)S(=O)(=O)c2ccc(OC)cc2)OCCCC[C@H](C)O3)cc1,.,0,-7
CN1C(=O)c2cc(NC(=O)Nc3cccc(Cl)c3)ccc2OC[C@H]2O[C@@H](CC(=O)O)CC[C@@H]21,0,0,4
C[C@@H]1CN([C@@H](C)CO)C(=O)Cc2cc(NC(=O)Cc3cn(C)c4ccccc34)ccc2O[C@@H]1CN(C)S(=O)(=O)c1ccccc1,1,0,-10
CN(C)c1ccc(CCc2ccc(N)cc2)cc1,-4,.,26*
CCOc1ccc2[nH]c(=O)c(C(c3nnnn3C3CCCCC3)N3CCN(C)CC3)cc2c1 (stereo not drawn),.,0,.
SMILES,SIRT5 block,E-sel inducer,DENV2 CPE rescue
C[C@H]1CN([C@@H](C)CO)C(=O)c2cc(C3=CCCCC3)cnc2O[C@@H]1CN(C)C(=O)Nc1cccc(F)c1,4,0,-4
C[C@@H]1CN([C@@H](C)CO)C(=O)c2cc(NS(=O)(=O)c3ccc(Cl)cc3)ccc2O[C@H]1CN(C)CC1CC1,2,0,29*
N#C[C@@H]1[C@@H](c2ccccc2-c2ccccc2)[C@H](CO)N1C(=O)Cc1cccnc1,1,0,0
C[C@H](CO)N1C[C@H](C)[C@H](CN(C)Cc2ccc(C(=O)O)cc2)Oc2c(NS(=O)(=O)c3ccccc3)cccc2C1=O,-5,0,50*
C[C@@H]1CN([C@H](C)CO)C(=O)Cc2cc(NC(=O)c3ccncc3)ccc2O[C@@H]1CN(C)Cc1ccc(Oc2ccccc2)cc1,6,-6,3
CN(C)CC(=O)Nc1ccc2c(c1)[C@H]1C[C@@H](CC(=O)N3CCOCC3)O[C@H](CO)[C@H]1O2,.,0,2
CC(=O)N[C@H]1C=C[C@@H](CC(=O)NCc2ccc(Cl)cc2)O[C@@H]1CO,-3,0,1
C[C@H](CO)N1C[C@H](C)[C@@H](CN(C)C(=O)NC2CCCCC2)Oc2c(NC(=O)C3CC3)cccc2C1=O,-2,0,-1
C[C@@H]1CN([C@H](C)CO)C(=O)c2cccc(NC(=O)C3CC3)c2O[C@H]1CN(C)CC1CC1,-6,111*,13
O=C(C[C@H]1CC[C@H](NC(=O)Nc2ccc3c(c2)OCO3)[C@@H](CO)O1)NCc1ccc2c(c1)OCO2,.,0,17
C[C@H]1CN([C@@H](C)CO)C(=O)c2cc(NC(=O)Nc3ccccc3)ccc2O[C@@H]1CN(C)C(=O)Nc1ccc(C(F)(F)F)cc1,6,40*,22*
CC1CN(C(=S)SCCN2Cc3ccccc3C2=O)CC(C)O1 (stereo not drawn),2,.,-4
Cc1nc2ccccc2c(=O)n1-c1ccc(NS(=O)(=O)c2ccccc2)cc1,3,-1,68*
C[C@@H]1CCCCO[C@@H](CN(C)S(=O)(=O)c2ccc(F)cc2)[C@@H](C)CN([C@@H](C)CO)C(=O)c2cc(NC(=O)Nc3cccc4ccccc34)ccc2O1,-1,0,-10
CCCCC(CC)C(=O)Oc1ccc(O)c(C(C)(C)C)c1 (stereo not drawn),19*,?,11
CC(C)(NC(=O)c1ccccc1)c1nc2ccccc2s1,.,0,109*
COc1ccc(S(=O)(=O)N(C)C[C@@H]2OCc3cnnn3CCCC(=O)N([C@@H](C)CO)C[C@H]2C)cc1,1,0,28*!
CCCNC(=O)Nc1ccc2c(c1)OC[C@@H](C)N(C(C)=O)C[C@@H](C)[C@H](OC)CN(C)C2=O,-3,0,1
COc1cccc(CN(C)C[C@@H]2OCc3ccccc3-c3c(n(C)c4ccccc34)C(=O)N([C@H](C)CO)C[C@H]2C)c1,29*,0,12
CCCC#Cc1ccc2c(c1)O[C@@H](CN(C)C(=O)c1cnccn1)[C@@H](C)CN([C@@H](C)CO)S2(=O)=O,28*,1,10
CN(C)C(=O)[C@@H]1[C@@H](CO)[C@@H]2Cn3c(ccc(C4=CCCC4)c3=O)[C@H]1N2CC1CC1,-12,0,4
CCCNC(=O)N[C@@H]1CC[C@@H](CCn2cc(-c3cccc(F)c3)nn2)O[C@H]1CO,0,0,2
c1ccc(-c2ccccc2OCCOCCN2CCNCC2)cc1,-1,39*,-7
CS(=O)(=O)c1ccc(C(=O)N2CCN(C(=O)c3ccco3)CC2)cc1,-3,0,10

# Bioassay records from PubChem BioAssay.
